Rows were chosen to be rich in hits. Some 1.6% of all compounds tested hit in one or more screens of this group.
T cell modulator: modulators of CD8 T cell-vesicle binding, primary screen, mouse 2C CD8+ T cells, flow cytometry; 2C CD8+ T cell-vesicle binding; hits give low values; response (vesicle binding), % at 7 µM; 330,000 compounds, 0.068% hits;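 active means response, share of CD8 T cells binding vesicles, and their 90th percentile fluorescence all below set limits, cut at about 80% in these data, passing the limit was not always enough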;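 further: values below 100% mean blocked vesicle binding to the CD8+ T cells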
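Also added: QL9-peptide-loaded Drosophila micro-vesicles bearing Ld, ICAM-1 and B7-1; Test system: purified 2C TCR transgenic mouse naive CD8+ T cells; Measured by: cytometric PE anti-B7-1 and Alexa647 anti-CD8 signals after 1% paraformaldehyde fixation; Timing: binding step 1.5 h, 37 °C, antibody labelling 20 min, ice.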
Arrestin-AP2 inh: inhibitors of beta-arrestin/AP2 binding, primary screen, biochemical, GPCR trafficking, flow cytometry; beta-arrestin 1 C-terminal peptide binding to AP2 beta2-adaptin appendage (human); 340,000 compounds, 0.31% hits; FITC-arrestin peptide / GST-AP2 beads; AP2 beta2 appendage carries R879A mutation; inhibition, % at 10 µM; AID 504490, 2011;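 active means inhibition above a set limit, near 3 SD of compounds lacking own fluorescence, cut at about 54% in these data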
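System: GST-AP2 R879A glutathione beads; medium: PBS, Tween 20 0.05%, BSA 0.1%; reagent: fluorescein-tagged arrestin peptide at 50 nM final; schedule: pre-incubation 12 min, peptide binding 1 h, room temperature; detection: flow cytometry, FL1 (488/535 nm); read-out: inhibition as reduced fluorescein signal on beads, percent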
DSG3 Ab inh: inhibitors of pemphigus antibody binding to DSG3, primary screen, biochemical, bead-based, flow cytometry, scFv-GFP; Desmoglein-3 (Homo sapiens), P32926; 310,000 compounds, 0.48% hits; DSG3-coupled beads, scFv-anti-DSG3-GFP binding; hits give low values; AID 588358, 2011; binding (percent of control), % at 10 µM;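 active means binding more than 3 SD below its plate's average and above zero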;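 further: hits lower antibody fragment binding to DSG3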
LANA-H2A inh: blockers of LANA interaction with H2A/H2B – biochemical, FP readout, HTS, primary screen | AID 2629, 2010 | 320,000 compounds, 0.6% hits | inhibition, % (test concentration not listed) | cell-free LANA-H2A/H2B peptide, fluorescence polarization | Protein LANA1 (Human herpesvirus 8 type P (isolate GK18)), Q9QR71; in the data active means inhibition mostly above about 10%, no sharp cut-off; inactive means mostly below about 6.7%
Target sequence (Q9QR71 whole entry, looked up): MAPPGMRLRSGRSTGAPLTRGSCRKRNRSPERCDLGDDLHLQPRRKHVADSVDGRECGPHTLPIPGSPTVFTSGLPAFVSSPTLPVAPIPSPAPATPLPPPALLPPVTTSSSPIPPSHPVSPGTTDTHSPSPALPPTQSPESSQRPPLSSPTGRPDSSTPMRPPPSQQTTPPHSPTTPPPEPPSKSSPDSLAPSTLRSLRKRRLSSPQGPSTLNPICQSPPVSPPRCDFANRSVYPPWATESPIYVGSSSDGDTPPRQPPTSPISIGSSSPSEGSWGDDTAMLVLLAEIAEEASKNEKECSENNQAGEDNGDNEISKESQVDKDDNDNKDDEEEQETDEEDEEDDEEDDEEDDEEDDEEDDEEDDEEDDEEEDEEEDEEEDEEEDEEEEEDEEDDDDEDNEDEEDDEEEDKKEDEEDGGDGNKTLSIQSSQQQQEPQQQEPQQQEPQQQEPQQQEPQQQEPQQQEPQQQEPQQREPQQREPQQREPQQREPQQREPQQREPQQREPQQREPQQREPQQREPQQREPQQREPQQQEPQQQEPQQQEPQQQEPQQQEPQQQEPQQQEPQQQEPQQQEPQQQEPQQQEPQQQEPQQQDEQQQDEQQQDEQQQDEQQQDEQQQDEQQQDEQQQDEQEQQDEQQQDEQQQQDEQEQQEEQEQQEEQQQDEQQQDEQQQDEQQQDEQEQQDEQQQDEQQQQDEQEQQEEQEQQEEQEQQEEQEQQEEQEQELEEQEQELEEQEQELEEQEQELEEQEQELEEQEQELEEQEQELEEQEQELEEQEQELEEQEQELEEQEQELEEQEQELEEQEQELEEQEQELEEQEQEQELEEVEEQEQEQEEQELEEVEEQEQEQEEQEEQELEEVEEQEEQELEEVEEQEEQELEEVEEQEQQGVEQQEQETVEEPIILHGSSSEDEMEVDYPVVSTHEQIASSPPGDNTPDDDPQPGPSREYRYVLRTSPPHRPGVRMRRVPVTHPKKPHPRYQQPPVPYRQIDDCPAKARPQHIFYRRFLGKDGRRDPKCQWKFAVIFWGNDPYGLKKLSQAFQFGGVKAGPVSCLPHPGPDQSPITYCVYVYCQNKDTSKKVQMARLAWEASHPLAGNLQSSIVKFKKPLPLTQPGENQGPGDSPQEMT
GASC-1 inh: inhibitors of GASC-1 histone demethylase, primary screen, biochemical, fluorescence, DELFIA europium; GST-JMJD2C(1-420) H3K9me3 demethylation; inhibition, % at 2.35 µM; 330,000 compounds, 0.069% hits;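 active means more than half of a compound's replicate wells show inhibition beyond 50%, single wells judged on their own value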;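 further: signal counts dimethyl H3K9 product captured on neutravidin plate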
HDAC3 inh: HDAC3 deacetylase inhibitors, primary screen, biochemical, fluorescence, cell-free homogeneous; recombinant HDAC3, fluorogenic peptide/trypsin coupled; inhibition, % at 8.3 µM; 320,000 compounds, 0.15% hits; AID 2718, 2010; in the data active means inhibition above about 26%, passing the limit was not always enough
Hits are given with their value; ! = a repeat was not active.

Results for CCCCCCn1c(=O)[nH]c2nc3cc(N)ccc3nc2c1=O ?
T cell modulator: inactive; LANA-H2A inh: 42; GASC-1 inh: inactive; HDAC3 inh: inactive

What do the screens show for `COc1cc2c(cc1NC(=O)COC(=O)[C@@H](NS(=O)(=O)c1ccccc1)C(C)C)oc1ccccc12`?
T cell modulator: inactive; Arrestin-AP2 inh: inactive; DSG3 Ab inh: inactive; LANA-H2A inh: inactive; GASC-1 inh: inactive; HDAC3 inh: inactive

Results for Cc1nn(C)cc1C(C(=O)NC1CCCCC1)N(Cc1ccc(F)cc1)C(=O)c1cnccn1 (stereo not drawn) ?
T cell modulator: inactive; Arrestin-AP2 inh: inactive; DSG3 Ab inh: 54; LANA-H2A inh: inactive; GASC-1 inh: inactive; HDAC3 inh: inactive

Results for Cc1ccnc(Cc2ccccc2)n1 ?
T cell modulator: inactive; Arrestin-AP2 inh: inactive; DSG3 Ab inh: inactive; LANA-H2A inh: inactive; GASC-1 inh: inactive; HDAC3 inh: inactive

What do the screens show for `COc1ccc2[nH]c(C)c(CCNC(=S)Nc3cc(C)ccc3C)c2c1`?
T cell modulator: inactive; Arrestin-AP2 inh: inactive; DSG3 Ab inh: -16; LANA-H2A inh: inactive; GASC-1 inh: inactive; HDAC3 inh: inactive

Results for COc1cc(C(=S)N2CCCC2)ccc1OCc1ccc(C)cc1 ?
T cell modulator: inactive; Arrestin-AP2 inh: inactive; DSG3 Ab inh: inactive; LANA-H2A inh: inactive; GASC-1 inh: inactive; HDAC3 inh: inactive

How did C#CCOCCOCCOCCNc1nc(N2CCN(C(=O)[C@H](CC(N)=O)n3cc([C@@H](N)CC(N)=O)nn3)CC2)nc(N2CCN(C(=O)[C@H](CC(N)=O)n3cc([C@@H](N)CC(N)=O)nn3)CC2)n1 do in these assays?
T cell modulator: inactive; Arrestin-AP2 inh: inactive; DSG3 Ab inh: inactive; LANA-H2A inh: inactive; GASC-1 inh: inactive; HDAC3 inh: inactive

How did CCCc1c(C(=O)NNc2ccccc2OC)cnn1-c1ccccc1 do in these assays?
T cell modulator: inactive; Arrestin-AP2 inh: inactive; DSG3 Ab inh: inactive; LANA-H2A inh: 17.8; GASC-1 inh: inactive; HDAC3 inh: inactive

How did COc1ccc(NC(=O)c2ccc3ccccc3c2)cc1 do in these assays?
T cell modulator: inactive; Arrestin-AP2 inh: inactive; DSG3 Ab inh: 97; LANA-H2A inh: inactive; GASC-1 inh: inactive; HDAC3 inh: inactive

How did CCc1cccc(NC(=O)CSC2=NS(=O)(=O)c3ccccc32)c1 do in these assays?
T cell modulator: inactive; Arrestin-AP2 inh: inactive; DSG3 Ab inh: inactive; LANA-H2A inh: inactive; GASC-1 inh: inactive; HDAC3 inh: 36

What do the screens show for `O=C(CN1C(=O)NC2(CCCCC2)C1=O)NCCc1ccccc1`?
T cell modulator: inactive; Arrestin-AP2 inh: inactive; DSG3 Ab inh: inactive; LANA-H2A inh: inactive; GASC-1 inh: inactive; HDAC3 inh: inactive

What do the screens show for `CC1CN(C(=O)c2ccccc2OCc2ccccc2Cl)CC(C)O1` (stereo not drawn)?
T cell modulator: inactive; Arrestin-AP2 inh: inactive; LANA-H2A inh: inactive; GASC-1 inh: inactive; HDAC3 inh: inactive

How did O=S(=O)(NC1CC2CCC1C2)c1ccc2c(c1)OCCO2 (stereo not drawn) do in these assays?
T cell modulator: inactive; Arrestin-AP2 inh: inactive; DSG3 Ab inh: inactive; LANA-H2A inh: 20; GASC-1 inh: inactive; HDAC3 inh: inactive

Results for CCCCN(CCCC)c1nc2ccccc2nc1C(C#N)C(=O)NCCCOC (stereo not drawn) ?
T cell modulator: inactive; Arrestin-AP2 inh: inactive; DSG3 Ab inh: inactive; LANA-H2A inh: 27; GASC-1 inh: inactive; HDAC3 inh: inactive

What do the screens show for `COc1cccc(Nc2nc(C)cc(C)c2C#N)c1`?
T cell modulator: inactive; Arrestin-AP2 inh: inactive; DSG3 Ab inh: inactive; LANA-H2A inh: inactive; HDAC3 inh: inactive

What do the screens show for `CCOc1ccccc1OCC(=O)NCCc1ccc(S(N)(=O)=O)cc1`?
T cell modulator: inactive; Arrestin-AP2 inh: inactive; DSG3 Ab inh: inactive; LANA-H2A inh: inactive; GASC-1 inh: inactive; HDAC3 inh: inactive

Results for O=C(c1ccc(-c2cccc(C(F)(F)F)c2)o1)N1CCCC(C(F)(F)F)C1 (stereo not drawn) ?
T cell modulator: inactive; Arrestin-AP2 inh: inactive; DSG3 Ab inh: inactive; LANA-H2A inh: inactive; GASC-1 inh: inactive; HDAC3 inh: 29.8

Results for NC(=O)c1ccsc1NC(=O)COC(=O)c1cc(=O)[nH]c2ccccc12 ?
T cell modulator: inactive; Arrestin-AP2 inh: inactive; DSG3 Ab inh: 83; LANA-H2A inh: inactive; GASC-1 inh: inactive; HDAC3 inh: inactive

What do the screens show for `Cc1ccc(N(CC2CO2)S(=O)(=O)c2ccc([N+](=O)[O-])cc2)cc1` (stereo not drawn)?
T cell modulator: inactive; Arrestin-AP2 inh: inactive; DSG3 Ab inh: inactive; LANA-H2A inh: inactive; GASC-1 inh: inactive; HDAC3 inh: inactive

What do the screens show for `CCN(CCn1cccn1)Cc1nc(-c2ccc(OC)cc2)no1`?
T cell modulator: inactive; Arrestin-AP2 inh: inactive; DSG3 Ab inh: inactive; LANA-H2A inh: active; GASC-1 inh: inactive; HDAC3 inh: inactive

How did CCCCn1c(N)c(-c2nc3ccccc3s2)c2c([N+](=O)[O-])nn(C)c(=O)c21 do in these assays?
T cell modulator: inactive; Arrestin-AP2 inh: inactive; DSG3 Ab inh: 85; LANA-H2A inh: inactive; GASC-1 inh: inactive; HDAC3 inh: inactive

Results for c1cnc2c(c1)ccc1cccnc12 ?
T cell modulator: inactive; Arrestin-AP2 inh: inactive; DSG3 Ab inh: inactive; LANA-H2A inh: 21!; GASC-1 inh: inactive; HDAC3 inh: inactive

What do the screens show for `COc1ccc(NC(=O)CSc2nnc(-c3cccnc3)s2)cc1`?
T cell modulator: inactive; Arrestin-AP2 inh: inactive; DSG3 Ab inh: inactive; LANA-H2A inh: inactive; GASC-1 inh: inactive; HDAC3 inh: inactive

Results for COc1cc(C(=O)Nc2nc3ccc(S(C)(=O)=O)cc3s2)cc(OC)c1C ?
T cell modulator: inactive; Arrestin-AP2 inh: inactive; DSG3 Ab inh: inactive; LANA-H2A inh: inactive; GASC-1 inh: inactive; HDAC3 inh: inactive

What do the screens show for `CCNC(=O)c1ccc2c(c1)S(=O)(=O)c1ccccc1C2=O`?
T cell modulator: inactive; Arrestin-AP2 inh: inactive; DSG3 Ab inh: inactive; LANA-H2A inh: inactive; GASC-1 inh: 51; HDAC3 inh: inactive

Results for O=C(NCc1ccccc1)C1CC(=O)N(c2ccc(OCC(=O)N3CCOCC3)cc2)C1 (stereo not drawn) ?
T cell modulator: inactive; Arrestin-AP2 inh: inactive; DSG3 Ab inh: inactive; LANA-H2A inh: inactive; GASC-1 inh: inactive; HDAC3 inh: inactive

How did O=C1CC(=O)NC(SCC(=O)Nc2ccccc2[N+](=O)[O-])=N1 do in these assays?
T cell modulator: inactive; Arrestin-AP2 inh: inactive; DSG3 Ab inh: inactive; LANA-H2A inh: inactive; GASC-1 inh: inactive; HDAC3 inh: inactive

What do the screens show for `CCOC(=O)c1cc2c(nc1NC(=S)Nc1ccccc1)CC(C)(C)OC2`?
T cell modulator: inactive; Arrestin-AP2 inh: inactive; DSG3 Ab inh: inactive; LANA-H2A inh: inactive; GASC-1 inh: inactive; HDAC3 inh: inactive

What do the screens show for `O=C(O)CCC(=O)Nc1cccc2cccnc12`?
T cell modulator: inactive; Arrestin-AP2 inh: inactive; DSG3 Ab inh: inactive; LANA-H2A inh: inactive; GASC-1 inh: inactive; HDAC3 inh: inactive

From PubChem
